Data from ChEMBL document CHEMBL3112427, “Insights into the mechanism of streptonigrin-induced protein arginine deiminase inactivation” (Bioorg Med Chem, 2014).
Calls of active or inactive are those of the source. The calls are words filed in the database; no cut-off is given here.

Legend:
[1] = molecular target: T1, Protein-arginine deiminase type-3 (Homo sapiens, UniProt Q9ULW8); experiment: Inhibition of recombinant wild-type PAD3 (unknown origin) using N-alpha-Benzoyl-L-arginine amide as substrate preincubated for 15 mins followed by substrate addition measured after 15 mins by COLDER assay
T1 sequence (Q9ULW8 whole entry): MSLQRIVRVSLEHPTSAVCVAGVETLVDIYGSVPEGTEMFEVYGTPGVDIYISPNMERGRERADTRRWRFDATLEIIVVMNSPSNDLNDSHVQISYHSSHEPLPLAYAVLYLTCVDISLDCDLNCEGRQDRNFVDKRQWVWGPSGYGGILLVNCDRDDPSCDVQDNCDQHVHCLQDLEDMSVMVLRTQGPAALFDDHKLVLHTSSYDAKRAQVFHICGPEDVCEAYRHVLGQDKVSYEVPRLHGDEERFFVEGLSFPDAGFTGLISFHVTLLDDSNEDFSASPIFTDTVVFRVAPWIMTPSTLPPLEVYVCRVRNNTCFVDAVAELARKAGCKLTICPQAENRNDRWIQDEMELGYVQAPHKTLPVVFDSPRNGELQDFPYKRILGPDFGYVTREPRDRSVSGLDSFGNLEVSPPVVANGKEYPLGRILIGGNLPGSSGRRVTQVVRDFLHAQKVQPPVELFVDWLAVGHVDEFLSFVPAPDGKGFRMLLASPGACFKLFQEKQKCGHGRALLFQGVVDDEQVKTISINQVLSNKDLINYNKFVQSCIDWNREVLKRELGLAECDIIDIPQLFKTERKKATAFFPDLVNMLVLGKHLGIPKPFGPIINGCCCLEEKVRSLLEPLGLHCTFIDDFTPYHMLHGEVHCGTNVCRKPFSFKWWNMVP

[2] = tested on: NIH3T3; experiment: Cytotoxicity against mouse NIH/3T3 cells assessed as cell viability at 10 uM after 3 days by XTT-PMS assay relative to control; type: cell-based; details: nih3t3, 72 h
How it was run: (§1)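 U2OS or NIH 3T3 cells (2.5 × 10^4 cells/mL) plated in 48-well format (n=4) and dosed with 10 µM compound for 3 days. XTT-PMS activated reagent then added for 4 h of colour development; formazan absorbance read at 475 nm.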

[3] = molecular target: T2, Protein-arginine deiminase type-4 (Homo sapiens, UniProt Q9UM07); experiment: Inhibition of recombinant wild-type PAD4 (unknown origin) using N-alpha-Benzoyl-L-arginine ethyl ester as substrate preincubated for 15 mins followed by substrate addition measured after 15 mins by COLDER assay
[4] = molecular target: T3, Protein-arginine deiminase type-1 (Homo sapiens, UniProt Q9ULC6); experiment: Inhibition of recombinant wild-type PAD1 (unknown origin) using N-alpha-Benzoyl-L-arginine amide as substrate preincubated for 15 mins followed by substrate addition measured after 15 mins by COLDER assay
T3 sequence (Q9ULC6 whole entry): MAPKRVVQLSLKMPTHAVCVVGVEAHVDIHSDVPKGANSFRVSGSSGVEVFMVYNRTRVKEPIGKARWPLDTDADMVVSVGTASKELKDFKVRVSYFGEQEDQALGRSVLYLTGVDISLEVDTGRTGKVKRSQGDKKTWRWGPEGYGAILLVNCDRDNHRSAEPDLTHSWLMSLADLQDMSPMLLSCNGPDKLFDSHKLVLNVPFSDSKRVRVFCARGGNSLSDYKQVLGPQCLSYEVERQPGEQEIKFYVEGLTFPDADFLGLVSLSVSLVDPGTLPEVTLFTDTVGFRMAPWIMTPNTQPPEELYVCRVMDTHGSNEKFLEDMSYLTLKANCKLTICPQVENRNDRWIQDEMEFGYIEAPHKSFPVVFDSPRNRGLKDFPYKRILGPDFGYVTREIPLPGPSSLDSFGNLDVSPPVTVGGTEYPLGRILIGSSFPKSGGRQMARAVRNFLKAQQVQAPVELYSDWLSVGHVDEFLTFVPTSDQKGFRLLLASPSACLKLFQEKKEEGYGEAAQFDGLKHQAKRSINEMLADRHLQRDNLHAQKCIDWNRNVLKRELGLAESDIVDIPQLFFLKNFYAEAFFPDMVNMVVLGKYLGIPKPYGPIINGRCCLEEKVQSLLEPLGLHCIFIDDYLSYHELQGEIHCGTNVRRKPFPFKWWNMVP

[5] = molecular target: T4, Protein-arginine deiminase type-2 (Homo sapiens, UniProt Q9Y2J8); experiment: Inhibition of recombinant wild-type PAD2 (unknown origin) using N-alpha-Benzoyl-L-arginine ethyl ester as substrate preincubated for 15 mins followed by substrate addition measured after 15 mins by COLDER assay
[6] = tested on: U2OS; experiment: Cytotoxicity against human U2OS cells assessed as cell viability at 10 uM after 3 days by XTT-PMS assay relative to control; type: functional; details: for viability at 10 µM: 72 h, read-out: Activity; how it was run: as §1
[7] = tested on: Protein-arginine deiminase type-4 (Homo sapiens), Q9UM07 [C645A]; experiment: Binding affinity to PAD4 C645A mutant (unknown origin) assessed as mass shift of enzyme at 1:10 enzyme to compound ratio preincubated for 1 hr followed by overnight dialysis in double distilled water by MALDI mass spectrometric analysis
[8] = molecular target: T2, Protein-arginine deiminase type-4; experiment: Binding affinity to recombinant wild-type PAD4 (unknown origin) assessed as mass shift of enzyme at 1:10 enzyme to compound ratio preincubated for 1 hr followed by overnight dialysis in double distilled water by MALDI mass spectrometric analysis in presence of superoxide dismutase
[9] = tested on: Protein-arginine deiminase type-2 (Homo sapiens), Q9Y2J8 [C647A]; experiment: Binding affinity to PAD2 C647A mutant (unknown origin) assessed as mass shift of enzyme at 1:10 enzyme to compound ratio preincubated for 1 hr followed by overnight dialysis in double distilled water by MALDI mass spectrometric analysis
[10] = molecular target: T2, Protein-arginine deiminase type-4; experiment: Binding affinity to recombinant wild-type PAD4 (unknown origin) assessed as mass shift of enzyme at 1:10 enzyme to compound ratio preincubated for 1 hr followed by overnight dialysis in double distilled water by MALDI mass spectrometric analysis in presence of catalase
[11] = molecular target: T4, Protein-arginine deiminase type-2; experiment: Binding affinity to recombinant wild-type PAD2 (unknown origin) assessed as mass shift of enzyme at 1:10 enzyme to compound ratio preincubated for 1 hr followed by overnight dialysis in double distilled water by MALDI mass spectrometric analysis
[12] = tested on: Protein-arginine deiminase type-4 (Homo sapiens), Q9UM07 [C645A]; experiment: Binding affinity to PAD4 C645A mutant (unknown origin) assessed as mass shift of enzyme at 1:10 enzyme to compound ratio preincubated for 1 hr followed by overnight dialysis in double distilled water by MALDI mass spectrometric analysis in presence of superoxide dismutase
[13] = molecular target: T4, Protein-arginine deiminase type-2; details: at 0.1 to 2.5 µM
[14] = tested on: Protein-arginine deiminase type-4 (Homo sapiens), Q9UM07 [C645A]; experiment: Binding affinity to PAD4 C645A mutant (unknown origin) assessed as mass shift of enzyme at 1:10 enzyme to compound ratio preincubated for 1 hr followed by overnight dialysis in double distilled water by MALDI mass spectrometric analysis in presence of catalase
[15] = molecular target: T2, Protein-arginine deiminase type-4; experiment: Competitive inhibition of recombinant wild-type PAD4 (unknown origin) at 1 to 50 uM by fluorescence polarization-ABPP assay in presence of RFA; details: in the assay text read “gel-based competitive ABPP assay” for “fluorescence polarization-ABPP assay”
How it was run: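 Wild-type PAD4 (2 µM final) labelled with RFA (10 µM final) plus 10 mM calcium in the presence of competitor (0–50 µM final). Quenched with SDS loading buffer, boiled 20 min, run on 12% SDS-PAGE; in-gel fluorescence imaged and quantified.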

[16] = molecular target: T2, Protein-arginine deiminase type-4; experiment: Binding affinity to recombinant wild-type PAD4 (unknown origin) assessed as mass shift of enzyme at 1:10 enzyme to compound ratio preincubated for 1 hr followed by overnight dialysis in double distilled water by MALDI mass spectrometric analysis
[17] = tested on: NIH3T3; experiment: Cytotoxicity against mouse NIH/3T3 cells after 3 days by XTT-PMS assay; details: NIH3T3, 72 h
[18] = tested on: U2OS; experiment: Cytotoxicity against human U2OS cells after 3 days by XTT-PMS assay; details: 72 h
[19] = molecular target: T5, Protein-arginine deiminase type-3 (Homo sapiens) (UniProt Q9ULW8); experiment: Irreversible inhibition of recombinant wild-type PAD3 (unknown origin) using N-alpha-Benzoyl-L-arginine amide as substrate assessed as residual activity at 170-fold excess of compound after 1 hr by dialysis method
T5 sequence (whole entry): T1 sequence (Q9ULW8 whole entry)

[20] = molecular target: T2, Protein-arginine deiminase type-4; experiment: Irreversible inhibition of recombinant wild-type PAD4 (unknown origin) using N-alpha-Benzoyl-L-arginine ethyl ester as substrate assessed as residual activity at 170-fold excess of compound after 1 hr by dialysis method
How it was run: (§2)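 Wild-type PAD2 or PAD4 (0.6 µM final) incubated 1 h with compound (170-fold excess) or no compound in Reaction Buffer, then dialysed 20 h against Long-Term Storage Buffer (Tris-HCl pH 7.6, 1 mM EDTA, 500 mM NaCl, 2 mM DTT, 10% glycerol). Residual activity measured with 10 mM BAEE, quenched in liquid N2, and expressed relative to separately dialysed untreated enzyme (100%).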

[21] = molecular target: T6, Protein-arginine deiminase type-1 (Homo sapiens) (UniProt Q9ULC6); experiment: Irreversible inhibition of recombinant wild-type PAD1 (unknown origin) using N-alpha-Benzoyl-L-arginine amide as substrate assessed as residual activity at 170-fold excess of compound after 1 hr by dialysis method
T6 sequence (whole entry): T3 sequence (Q9ULC6 whole entry)

[22] = molecular target: T4, Protein-arginine deiminase type-2; experiment: Irreversible inhibition of recombinant wild-type PAD2 (unknown origin) using N-alpha-Benzoyl-L-arginine ethyl ester as substrate assessed as residual activity at 170-fold excess of compound after 1 hr by dialysis method; how it was run: as §2
[23] = molecular target: T4, Protein-arginine deiminase type-2; experiment: Inhibition of recombinant wild-type PAD2 (unknown origin) using N-alpha-Benzoyl-L-arginine ethyl ester as substrate preincubated for 10 mins followed by substrate addition measured after 15 mins by COLDER assay
[24] = molecular target: T2, Protein-arginine deiminase type-4; details: 0.5 uM
[25] = molecular target: T2, Protein-arginine deiminase type-4; experiment: Inhibition of recombinant wild-type PAD4 (unknown origin) using N-alpha-Benzoyl-L-arginine ethyl ester as substrate preincubated for 10 mins followed by substrate addition measured after 15 mins by COLDER assay
[26] = molecular target: T4, Protein-arginine deiminase type-2
[27] = molecular target: T2, Protein-arginine deiminase type-4

Sequence of Protein-arginine deiminase type-2 (Homo sapiens), Q9Y2J8 [C647A] (Q9Y2J8 whole entry C647A): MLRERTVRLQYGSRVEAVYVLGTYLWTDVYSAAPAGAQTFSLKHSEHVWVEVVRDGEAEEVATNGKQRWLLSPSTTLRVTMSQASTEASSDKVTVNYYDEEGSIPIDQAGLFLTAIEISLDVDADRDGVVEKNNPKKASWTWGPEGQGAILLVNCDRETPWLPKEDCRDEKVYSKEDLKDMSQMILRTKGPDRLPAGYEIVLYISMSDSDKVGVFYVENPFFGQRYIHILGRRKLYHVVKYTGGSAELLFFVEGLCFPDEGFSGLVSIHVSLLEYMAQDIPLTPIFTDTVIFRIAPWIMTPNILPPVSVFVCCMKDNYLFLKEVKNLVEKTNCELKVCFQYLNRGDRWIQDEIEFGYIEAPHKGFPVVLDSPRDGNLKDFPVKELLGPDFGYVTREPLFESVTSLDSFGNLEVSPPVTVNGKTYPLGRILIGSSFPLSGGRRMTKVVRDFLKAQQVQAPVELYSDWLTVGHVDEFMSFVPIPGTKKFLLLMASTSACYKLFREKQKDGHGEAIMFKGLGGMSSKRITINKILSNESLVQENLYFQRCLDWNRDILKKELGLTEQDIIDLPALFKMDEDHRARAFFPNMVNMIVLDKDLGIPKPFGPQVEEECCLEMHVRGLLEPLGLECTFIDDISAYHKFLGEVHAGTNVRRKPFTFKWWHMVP
T4 sequence (Q9Y2J8 whole entry): as the sequence (Q9Y2J8 whole entry C647A) above, with A647C counted along it
T2 sequence (Q9UM07 whole entry): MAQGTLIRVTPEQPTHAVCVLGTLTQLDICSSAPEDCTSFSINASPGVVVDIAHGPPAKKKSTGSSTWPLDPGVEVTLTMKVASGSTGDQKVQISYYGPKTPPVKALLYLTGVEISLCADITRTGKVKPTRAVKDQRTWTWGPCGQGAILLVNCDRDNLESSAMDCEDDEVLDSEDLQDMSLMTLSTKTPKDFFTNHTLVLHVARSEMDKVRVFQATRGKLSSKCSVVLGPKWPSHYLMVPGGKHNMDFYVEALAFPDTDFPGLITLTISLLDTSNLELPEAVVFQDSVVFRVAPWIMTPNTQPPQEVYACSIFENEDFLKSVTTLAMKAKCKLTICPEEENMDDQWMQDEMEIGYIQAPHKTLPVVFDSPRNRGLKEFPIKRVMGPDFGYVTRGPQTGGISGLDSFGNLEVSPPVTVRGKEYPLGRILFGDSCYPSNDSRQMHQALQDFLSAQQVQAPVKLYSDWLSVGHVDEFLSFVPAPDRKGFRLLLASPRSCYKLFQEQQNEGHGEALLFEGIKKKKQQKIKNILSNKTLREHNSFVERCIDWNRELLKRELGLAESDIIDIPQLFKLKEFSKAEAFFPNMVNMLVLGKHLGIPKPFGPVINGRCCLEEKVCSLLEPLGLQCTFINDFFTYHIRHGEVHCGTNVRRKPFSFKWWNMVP
Sequence of Protein-arginine deiminase type-4 (Homo sapiens), Q9UM07 [C645A] (Q9UM07 whole entry C645A): as the sequence (Q9UM07 whole entry) above, with C645A counted along it

Row | SMILES | IC50 [1] | Activity [2] | IC50 [3] | IC50 [4] | IC50 [5] | Activity [6] | viability at 10 µM [6] | Activity [7] | Activity [8] | Activity [9] | Activity [10] | Activity [11] | Activity [12] | inhibition [13] | Activity [14] | inhibition [15] | Activity [16] | EC50 [17] | EC50 [18] | other results
1 | COC1=C(Br)C(=O)c2ncccc2C1=O | 4.4 µM | Active | 3.3 µM | 4.55 µM | 6.32 µM | Active | – | – | – | – | – | – | – | – | – | – | – | – | – | –
2 | NC1=C(Br)C(=O)c2cccnc2C1=O | – | <= 30% | – | – | – | – | ≤ 30% | – | – | – | – | – | – | – | – | – | – | – | – | –
3 | COC1=C(N)C(=O)c2nc(-c3nc(C(=O)O)c(C)c(-c4ccc(OC)c(OC)c4O)c3N)ccc2C1=O [STREPTONIGRIN] | 0.43 µM | – | – | 48.3 µM | 26.1 µM | – | – | Active | Active | Active | Active | Active | Active | Active | Active | Active | Active | – | – | –
4 | NC1=CC(=O)c2cccnc2C1=O | 0.17 µM | <= 30% | 1 µM | 0.96 µM | 0.74 µM | – | ≤ 30% | – | – | – | – | – | – | – | – | – | – | 1.1 µM | 0.8 µM | –
5 | NC1=CC(=O)c2ccc(-c3cccc(C(=O)O)n3)nc2C1=O | 0.71 µM | Active | – | 0.07 µM | 0.2 µM | Active | – | Active | Active | Active | Active | Active | Active | Active | Active | Active | Active | 61.7 µM | 58.3 µM | Activity [19]: inactive; Activity [20]: inactive; Activity [21]: inactive; Activity [22]: inactive
6 | NC1=CC(=O)c2ccc(-c3ccccn3)nc2C1=O | 0.13 µM | <= 30% | 0.64 µM | 0.95 µM | 0.32 µM | – | ≤ 30% | Active | Active | Active | Active | Active | Active | Active | Active | Active | Active | 0.6 µM | 0.4 µM | Ki [23]: 8.08 µM; inhibition [24]: Active; Ki [25]: 20.1 µM; Kinact [26]: 0.07 min⁻¹; Kinact [27]: 0.12 min⁻¹
